Compound activity (PubChem BioAssay)
H9c2 protect – modulators protecting cardiomyocytes from myocardial damage | H9c2 cardiomyocytes, H2O2 injury protection, ATPLite, 2 h | protection from H2O2 cell death, % at 20 µM | actives 0.63% (n = 360,000) | AID 588492;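 active means compounds giving at least 50% protection of heart cells from peroxide-induced death in the single-dose screen, raw or plate-pattern-corrected value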;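 further: 0% = DMSO wells with peroxide and 100% = DMSO wells without peroxide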
Arr AP2 block – inhibitors of human beta-arrestin and AP2 interaction | inhibition, % at 10 µM | FITC-arrestin peptide / GST-AP2 beads, flow cytometry; AP2 beta2 appendage carries R879A mutation | AID 504490 | actives 0.31% (n = 340,000);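 active means inhibition above a set limit, near 3 SD of compounds lacking own fluorescence, cut at about 54% in these data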;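 further: plate controls were DMSO wells for no effect and 5 µM unlabelled arrestin peptide for full effect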
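System: GST-AP2 R879A glutathione beads; medium: PBS, Tween 20 0.05%, BSA 0.1%; reagent: fluorescein-tagged arrestin peptide at 50 nM final; schedule: pre-incubation 12 min, peptide binding 1 h, room temperature; detection: flow cytometry, FL1 (488/535 nm); read-out: inhibition as reduced fluorescein signal on beads, percent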
SENP1 inh – SENP1 (human) catalytic domain inhibition. recombinant SENP1 catalytic domain, CyPet-SUMO1-YPet FRET cleavage. inhibition, % at 10 µM. actives 0.21% (n = 360,000);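 active means inhibition at least 30% at 10 µM, raw YFP signal under a set limit, fluorescence ratio 0.5 to 1.5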;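 further: 0% = enzyme with DMSO and 100% = no enzyme wells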
Target sequence (Q9P0U3 419-644 limits assumed): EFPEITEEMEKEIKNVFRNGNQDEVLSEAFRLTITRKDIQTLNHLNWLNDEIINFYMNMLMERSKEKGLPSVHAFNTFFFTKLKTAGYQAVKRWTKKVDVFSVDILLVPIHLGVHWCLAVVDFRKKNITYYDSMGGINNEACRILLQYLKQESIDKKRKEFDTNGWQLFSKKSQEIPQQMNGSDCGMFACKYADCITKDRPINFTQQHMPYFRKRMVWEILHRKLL
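Test system: hSENP1 catalytic domain, recombinant; Amount: 20 pM final SENP1 enzyme; Medium: Tris pH 8 buffer plus EDTA, NaCl, BME, BSA, NP40, catalase; Schedule: 50 min enzyme reaction, room temperature, light-protected; Technique: FRET fluorescence in CFP and YFP emission channels; Controls: no-enzyme wells low, DMSO-plus-enzyme wells high control.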
FAS TE block – blocks the thioesterase domain of human fatty acid synthase; AID 602261; recombinant FAS-TE, OMFH fluorogenic substrate, fluorescence endpoint; actives 0.67% (n = 360,000); inhibition, % at 15 µM;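 active means compounds whose normalised, plate-corrected inhibition of enzyme fluorescence in the single-dose primary screen is 50% or more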;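 further: 0% = DMSO with enzyme and 100% = substrate without enzyme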
iPSC survival up – increases survival of single human iPS cells | survival enhancement, % at 20 µM | actives 0.044% (n = 360,000) | AID 602274 | hiPSC single-cell survival, ATPlite luminescence; 100% = ROCK inhibitor wells, 0% = DMSO; in the data active means survival enhancement above about 18%;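 further: cells exposed to compounds for 16 hours before the ATP read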
GRIN3A LBD mod – modulators (binders) of human NR3A ligand-binding domain. NR3A LBD differential scanning fluorimetry, Tm shift; 0% = protein alone, 100% = glycine-bound protein. Tm shift relative to glycine control, % at 25 µM. actives 2.5% (n = 340,000);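 active means melting temperature shift of at least 10% of the positive control shift, at one fixed dose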
Numbers without * were called inactive; nt = no result given. In the library only some 4% were active in any assay of this set; here they are far more common.

SMILES	H9c2 protect	Arr AP2 block	SENP1 inh	FAS TE block	iPSC survival up	GRIN3A LBD mod
O=C(Cc1ccccc1[N+](=O)[O-])N1CCOCC1	2	30	1	-2	1	1
CC1(Oc2ccc3ccccc3c2)CCN(Cc2cccn2-c2nccs2)C1 (stereo not drawn)	-25	nt	-1	17	-1	nt
Cc1ccc2c(c1)C(=O)CC(c1ccccc1)S2 (stereo not drawn)	-10	30	-2	16	-4	13*
Cc1ccc(-c2nnc(SCc3ccccc3F)o2)cc1	-16	2	2	20	0	3
CCC(C)Nc1nc(Cl)nc(NCCOc2ccccc2)n1 (stereo not drawn)	-4	29	1	37	1	13*
CC(=O)Nc1ccc(S(=O)(=O)Nc2nc3ccccc3nc2Nc2ccc(O)cc2)cc1	-3	-8	-7	-3	1	17*
COc1ccc(Nc2nc(-c3cccc([N+](=O)[O-])c3)nc3ccccc23)c(OC)c1	8	38	2	9	2	21*
Cc1ccc(C)c(NC(=S)NC(NC(=O)OCc2ccccc2)C(Cl)(Cl)Cl)c1 (stereo not drawn)	-1	33	-5	0	-1	15*
CC1(C(=O)NS(=O)(=O)c2cccc(C#N)c2)CCN1C(=O)Cc1ccccc1Cl (stereo not drawn)	-2	nt	-1	-7	-2	nt
C/C(=N/NS(=O)(=O)c1ccc(C)cc1C)c1c[nH]c2ccccc12	-8	8	1	5	1	11*
Cc1ccc(/C=N/NC(=O)CCCOc2ccc(Cl)cc2Cl)cc1	0	1	1	8	0	12*
CNc1nc(=S)[nH]c2ccccc12	-1	0	3	-4	-1	2
Cc1ccccc1OCCC(=O)OCC(=O)N1CCN(S(=O)(=O)c2ccc(Cl)cc2)CC1	-8	-17	0	24	-1	11*
Cn1cccc1-c1nc2ccc(NC(=O)c3cccs3)cc2[nH]1	-28	21	-5	-4	2	16*
CCCN(CC(=O)Nc1ccccc1C)C(=O)Cc1n[nH]c(=O)c2ccccc12	60*	-5	-1	-10	0	1
COCC#Cc1ccc2c(c1)O[C@@H](CN(C)S(=O)(=O)c1cccc(F)c1)[C@@H](C)CN([C@H](C)CO)S2(=O)=O	34	nt	3	9	-2	nt
COc1cc2ccccc2cc1C(=O)Nc1ccc2oc(=O)ccc2c1	0	23	-1	2	0	15*
CC(=O)Nc1ccc(/C=C/c2ccc3cccc([N+](=O)[O-])c3n2)cc1	44	-13	8	15	1	26*
COc1ccc(C(=O)Nc2ccncc2)cc1[N+](=O)[O-]	0	-1	1	-6	0	2
COc1ccc2c(Cl)c(C(N)=O)sc2c1	-12	-2	1	-9	-2	34*
COc1ccc(Nc2nc3ccccc3c(=O)s2)c(OC)c1	2	5	2	-5	1	0
O=c1cccc(-c2cccc3ccccc23)o1	nt	nt	2	nt	nt	nt
CCc1nc2c(OCc3cc(Cl)cc(Cl)c3)cccn2c1N(C)C(=O)c1cccc(OC)c1	-5	nt	-5	21	-2	nt
CCCN1Cc2cccc(C(N)=O)c2C1=O	59*	-8	0	-10	8	-1
Nc1ncnc2c1ncn2[C@@H]1O[C@H](CNCc2ccccc2)[C@@H](O)[C@H]1O	14	-11	2	-7	3	-1
SMILES	H9c2 protect	Arr AP2 block	SENP1 inh	FAS TE block	iPSC survival up	GRIN3A LBD mod
CCc1nnc(NC(=O)C(NC(=O)c2ccccc2Cl)C(C)C)s1 (stereo not drawn)	0	7	3	-6	1	-1
Cc1cc(C)c(C)c(S(=O)(=O)N2CCNC(=O)C2)c1C	-2	nt	1	-9	-1	nt
COc1ccc(C(=O)NCCNc2nc3cc(C)cc(C)c3cc2C#N)nc1	nt	nt	-147	nt	nt	nt
COc1ccc(NC(=O)[C@@H]2CC=C[C@@H]3CCN(C4CCCCC4)C(=O)[C@@H]32)cc1	0	16	2	-2	2	12*
N#Cc1ccc(NC(=O)Cn2cnc([N+](=O)[O-])c2)cc1	0	13	-1	-5	-1	1
O=c1c2ccccc2oc2nc(-c3ccco3)n(Cc3ccccc3)c(=O)c12	63*	11	0	0	1	-1
O=c1[nH]c2cc([N+](=O)[O-])ccc2c2ccc([N+](=O)[O-])cc12	-1	-2	10	11	-1	13*
COc1ccc(CN2CCC[C@]3(N[C@H](c4ccccc4)[C@@H]4C(=O)N(Cc5ccccc5)C(=O)[C@@H]43)C2=O)cc1	4	nt	2	6	0	nt
COc1ccccc1NS(=O)(=O)c1cc(NC(=O)Nc2ccc(Cl)cc2Cl)ccc1N1CCCCC1	-8	1	3	29	-2	12*
COc1ccccc1/C=N/NC(=O)CSc1cc(C)nc2ccccc12	-10	6	0	1	0	0
CCOC(=O)c1cc2ccccc2n1C1CCN(C)CC1	nt	nt	0	-5	1	nt
CCOC(=O)c1cnn(CCOC(=O)c2ccccc2)c1NC(=O)c1ccccc1	-1	-1	0	-1	4	-10
COc1ccc(Cl)cc1-c1cc(C(=O)N[C@H](C)c2ccccc2)[nH]n1	0	nt	2	9	3	nt
Cc1c(C(=O)/C=C/c2ccccc2F)c2cc(O)ccc2n1C	8	nt	-4	-7	2	nt
CC1(c2nnnn2-c2ccc3c(c2)OCCO3)CCC(=O)N1CCc1ccccc1F (stereo not drawn)	nt	nt	0	-10	1	nt
CCCCNS(=O)(=O)c1ccc2nc(SCC(=O)Nc3cccc(F)c3)[nH]c2c1	-10	15	0	-13	0	17*
COc1cc2c(cc1OC)/C(=C/C(=O)N1CCOCC1)NC(C)(C)C2	nt	nt	nt	nt	nt	11*
O=C(NCCCN1CCOCC1)c1ccccc1N1C(=O)[C@@H]2Cc3c([nH]c4ccccc34)C(c3ccccc3)N2C1=O (stereo partly drawn)	28	nt	-122	0	-1	nt
CCOc1ccc(NC(=S)Nc2ccc(OCC)cc2)cc1	0	6	1	-2	-2	0
CC(C)c1ccc(NC(=S)NCCc2c[nH]c3ccccc23)cc1	-15	12	0	17	-3	31*
CC(=O)Oc1ccccc1Cn1c(C)c(C(=O)NCc2cccc([N+](=O)[O-])c2)sc1=O	2	nt	-2	11	-2	nt
O=C(NCc1cccc(F)c1)c1[nH]c(C(F)(F)F)nc1-c1ccccc1	-8	nt	0	-9	-2	nt
